Assay results published in ChEMBL document CHEMBL4257575, “Discovery of Novel Flavonoid Dimers To Reverse Multidrug Resistance Protein 1 (MRP1, ABCC1) Mediated Drug Resistance in Cancers Using a High Throughput Platform with "Click Chemistry"” (J Med Chem, 2018).

Molecular target: Multidrug resistance-associated protein 1 (Homo sapiens, UniProt P33527)
Assay: Inhibition of MRP1 in human 2008/MRP1 cells assessed as potentiation of doxorubicin-induced cytotoxicity by measuring cell survival at 2 uM after 5 days by MTS assay relative to control
Assay type: cell-based
Conditions: 120 h
Method in brief: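 2008/MRP1 cells (retroviral human MRP1 transfectant; RPMI 1640, 10% FBS) at 4,000 per well, with 100 nM doxorubicin plus crude, unpurified click products in DMSO: 2 µM in the primary screen, 1 µM in the secondary. Incubated 5 days at 37 °C. MTS/PMS added for 2 h at 37 °C, absorbance read at 490 nm. % survival is relative to wells without DOX or product. Run in triplicate, at least three experiments.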

Multidrug resistance-associated protein 1, sequence (P33527 whole entry): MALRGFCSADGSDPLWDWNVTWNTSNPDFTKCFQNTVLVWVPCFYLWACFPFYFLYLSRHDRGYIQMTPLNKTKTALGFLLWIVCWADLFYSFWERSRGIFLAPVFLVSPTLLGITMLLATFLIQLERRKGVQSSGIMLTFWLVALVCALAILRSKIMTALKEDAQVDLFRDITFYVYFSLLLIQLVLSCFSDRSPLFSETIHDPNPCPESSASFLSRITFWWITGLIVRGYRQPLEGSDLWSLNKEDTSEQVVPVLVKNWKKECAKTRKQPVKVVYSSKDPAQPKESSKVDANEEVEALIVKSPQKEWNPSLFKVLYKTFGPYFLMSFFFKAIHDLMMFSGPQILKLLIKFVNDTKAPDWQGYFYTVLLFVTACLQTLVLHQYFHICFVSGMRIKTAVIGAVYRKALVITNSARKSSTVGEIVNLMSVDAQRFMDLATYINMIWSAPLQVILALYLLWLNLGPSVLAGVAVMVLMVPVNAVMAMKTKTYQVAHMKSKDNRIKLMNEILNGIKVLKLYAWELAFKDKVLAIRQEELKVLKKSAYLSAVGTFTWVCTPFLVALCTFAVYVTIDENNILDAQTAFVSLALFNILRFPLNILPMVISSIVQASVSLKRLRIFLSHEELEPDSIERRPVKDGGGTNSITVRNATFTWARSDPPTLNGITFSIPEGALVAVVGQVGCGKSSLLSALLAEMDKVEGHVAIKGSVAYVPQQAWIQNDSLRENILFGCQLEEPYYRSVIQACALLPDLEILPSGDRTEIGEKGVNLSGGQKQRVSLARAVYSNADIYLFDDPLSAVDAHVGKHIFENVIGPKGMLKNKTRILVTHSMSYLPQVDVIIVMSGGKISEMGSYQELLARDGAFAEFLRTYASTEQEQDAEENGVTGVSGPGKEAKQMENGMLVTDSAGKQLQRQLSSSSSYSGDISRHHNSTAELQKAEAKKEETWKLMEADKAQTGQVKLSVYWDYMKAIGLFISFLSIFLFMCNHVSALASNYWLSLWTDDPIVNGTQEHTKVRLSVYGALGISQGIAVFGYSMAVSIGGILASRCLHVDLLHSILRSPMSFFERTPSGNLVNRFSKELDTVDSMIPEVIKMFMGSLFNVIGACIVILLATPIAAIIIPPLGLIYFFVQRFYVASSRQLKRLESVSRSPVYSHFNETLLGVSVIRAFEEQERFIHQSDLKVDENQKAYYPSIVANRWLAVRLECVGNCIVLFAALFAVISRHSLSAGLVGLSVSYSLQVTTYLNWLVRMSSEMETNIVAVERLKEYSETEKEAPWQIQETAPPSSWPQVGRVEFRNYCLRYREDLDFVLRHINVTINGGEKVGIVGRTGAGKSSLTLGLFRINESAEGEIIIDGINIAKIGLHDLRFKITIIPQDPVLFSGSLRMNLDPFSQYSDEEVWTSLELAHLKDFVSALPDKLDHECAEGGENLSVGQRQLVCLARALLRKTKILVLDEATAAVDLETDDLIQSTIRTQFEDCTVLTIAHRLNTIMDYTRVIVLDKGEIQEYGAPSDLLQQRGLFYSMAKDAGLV

| Structure (SMILES) | Survival [%] |
| --- | --- |
| O=c1[nH]c(-c2ccc(OCCCc3cn(CCOCCOc4cccc(-c5oc6ccccc6c(=O)c5OCc5ccccc5)c4)nn3)cc2)nc2ccccc12 | 67 |
| O=c1cc(-c2ccccc2)oc2cc(OCCn3cc(CN(Cc4ccccc4)Cc4cn(CCOc5ccc6occ(-c7ccccc7)c(=O)c6c5)nn4)nn3)ccc12 | 96 |
| CCc1ccc(O)c(C(=O)/C=C/c2ccc(OCCCCc3cn(CCOCCOc4ccc5c(=O)cc(-c6ccccc6)oc5c4)nn3)cc2)c1 | 68 |
| Cc1ccc2oc(-c3ccc(OCCOCCOCCn4cc(CN(Cc5ccccc5)Cc5cn(CCOCCOCCOc6ccc(-c7cc(=O)c8cc(C)ccc8o7)cc6)nn5)nn4)cc3)cc(=O)c2c1 | 52 |
| C#CCN(CCOc1ccc2c(=O)cc(-c3ccccc3)oc2c1)Cc1ccccc1 | 86 |
| CN(CCN(C)Cc1cn(CCOCCOc2ccc(-c3cc(=O)c4ccccc4o3)cc2)nn1)Cc1cn(CCOCCOc2ccc(-c3cc(=O)c4ccccc4o3)cc2)nn1 | 87 |
| CCc1ccc(O)c(C(=O)/C=C/c2ccc(OCCCCc3cn(CCOCCOc4ccc(-c5cc(=O)c6cc(F)ccc6o5)cc4)nn3)cc2)c1 | 80 |
| O=c1c(OCc2ccccc2)c(-c2ccc(OCCOCCOCCn3cc(CNc4ccccc4)nn3)cc2)oc2ccccc12 | 87 |
| O=Cc1ccc(OCCCCc2cn(CCOCCOCCOc3ccc(-c4cc(=O)c5ccccc5o4)cc3)nn2)cc1 | 70 |
| COCOc1cc(OCc2ccccc2)c2c(=O)cc(-c3ccc(OCCCc4cn(CCOCCOc5ccc(-c6cc(=O)c7cc(F)ccc7o6)cc5)nn4)cc3)oc2c1 | 63 |
| O=c1c(OCc2ccccc2)c(-c2ccc(OCCOCCn3cc(-c4cccc(-c5cn(CCOCCOc6ccc(-c7oc8ccccc8c(=O)c7OCc7ccccc7)cc6)nn5)c4)nn3)cc2)oc2ccccc12 | 87 |
| O=c1cc(-c2ccc(OCCOCCOCCn3cc(-c4ccc(-c5cn(CCOCCOCCOc6ccc(-c7cc(=O)c8ccccc8o7)cc6)nn5)cc4)nn3)cc2)oc2ccccc12 | 83 |
| CCc1ccc(O)c(C(=O)/C=C/c2ccc(OCCCCc3cn(CCOCCOCCOc4ccc(-c5cc(=O)c6ccccc6o5)cc4)nn3)cc2)c1 | 60 |
| O=C(/C=C/c1ccc(OCCCCc2cn(CCOCCOCCOc3ccc(-c4cc(=O)c5ccccc5o4)cc3)nn2)cc1)c1ccccc1O | 65 |
| O=c1c(OCc2ccccc2)c(-c2ccc(OCCOCCOCCn3cc(CN4CCN(Cc5cn(CCOCCOCCOc6ccc(-c7oc8ccccc8c(=O)c7OCc7ccccc7)cc6)nn5)CC4)nn3)cc2)oc2ccccc12 | 96 |
| O=c1cc(-c2ccccc2)oc2cc(OCCCCc3cn(CCOCCOc4ccc(-c5cc(=O)c6cc(F)ccc6o5)cc4)nn3)ccc12 | 52 |
| O=C(/C=C/c1ccc(OCCCCc2cn(CCOCCOCCOc3ccc(-c4cc(=O)c5cc(F)ccc5o4)cc3)nn2)cc1)c1ccccc1O | 56 |
| O=Cc1ccc(OCCCCc2cn(CCOCCOCCOc3ccc(-c4oc5ccccc5c(=O)c4OCc4ccccc4)cc3)nn2)cc1 | 75 |
| Cc1ccc2oc(-c3ccc(OCCCCc4cn(CCOCCOc5ccc(-c6oc7ccccc7c(=O)c6OCc6ccccc6)cc5)nn4)cc3)cc(=O)c2c1 | 73 |

| Structure (SMILES) | Survival [%] |
| --- | --- |
| C#CCCCCOc1ccc(/C=C/C(=O)c2ccc(F)cc2O)cc1 | 99 |
| C#CCN(C)CCN(C)CC#C | 87 |
| Cc1ccc2oc(-c3ccc(OCCOCCOCCn4cc(-c5ccc(-c6cn(CCOCCOCCOc7ccc(-c8cc(=O)c9cc(C)ccc9o8)cc7)nn6)cc5)nn4)cc3)cc(=O)c2c1 | 74 |
| O=C(/C=C/c1ccc(OCCCCc2cn(CCOCCOc3ccc4c(=O)cc(-c5ccccc5)oc4c3)nn2)cc1)c1ccc(F)cc1O | 64 |
| Cc1ccc2oc(-c3ccc(OCCOCCOCCn4cc(CCCCOc5ccc(C=O)cc5)nn4)cc3)cc(=O)c2c1 | 72 |
| O=c1cc(-c2ccc(OCCCc3cn(CCOCCOc4ccc(-c5cc(=O)c6cc(F)ccc6o5)cc4)nn3)cc2)oc2ccc(F)cc12 | 74 |
| COc1cccc(COc2c(-c3ccc(OCCCCc4cn(CCOCCOCCOc5ccc6c(=O)cc(-c7ccccc7)oc6c5)nn4)cc3)oc3ccccc3c2=O)c1 | 78 |
| O=c1cc(-c2ccc(OCCOCCn3cc(-c4cccc(-c5cn(CCOCCOc6ccc(-c7cc(=O)c8ccccc8o7)cc6)nn5)c4)nn3)cc2)oc2ccccc12 | 79 |
| O=c1cc(-c2ccc(OCCOCCn3cc(CN(Cc4cn(CCOCCOc5ccc(-c6cc(=O)c7cc(F)ccc7o6)cc5)nn4)Cc4cn(CCOCCOc5ccc(-c6cc(=O)c7cc(F)ccc7o6)cc5)nn4)nn3)cc2)oc2ccc(F)cc12 | 76 |
| Cc1ccc2oc(-c3ccc(OCCOCCOCCn4cc(CN(C)CCN(C)Cc5cn(CCOCCOCCOc6ccc(-c7cc(=O)c8cc(C)ccc8o7)cc6)nn5)nn4)cc3)cc(=O)c2c1 | 76 |
| O=c1cc(-c2ccc(OCCCc3cn(CCOCCOc4cccc(-c5oc6ccccc6c(=O)c5OCc5ccccc5)c4)nn3)cc2)oc2ccccc12 | 54 |
| Cc1ccc(O)c(C(=O)/C=C/c2ccc(OCCCCc3cn(CCOCCOCCOc4ccc(-c5cc(=O)c6cc(F)ccc6o5)cc4)nn3)cc2)c1 | 72 |
| Cc1ccc(C(=O)/C=C/c2ccc(OCCCCc3cn(CCOCCOc4ccc(-c5oc6ccccc6c(=O)c5OCc5ccccc5)cc4)nn3)cc2)c(O)c1 | 66 |
| COc1cccc(COc2c(-c3ccc(OCCOCCn4cc(CCCOc5ccc6c(=O)cc(-c7ccccc7)oc6c5)nn4)cc3)oc3ccccc3c2=O)c1 | 78 |
| O=c1c(OCc2ccccc2)c(-c2ccc(OCCOCCn3cc(CN(Cc4cn(CCOCCOc5ccc(-c6oc7ccccc7c(=O)c6OCc6ccccc6)cc5)nn4)Cc4cn(CCOCCOc5ccc(-c6oc7ccccc7c(=O)c6OCc6ccccc6)cc5)nn4)nn3)cc2)oc2ccccc12 | 77 |
| Cc1ccc(C(=O)/C=C/c2ccc(OCCCCc3cn(CCOCCOCCOc4ccc(-c5cc(=O)c6cc(F)ccc6o5)cc4)nn3)cc2)c(O)c1 | 51 |
| CN(CCN(C)Cc1cn(CCOCCOc2cccc(-c3oc4ccccc4c(=O)c3OCc3ccccc3)c2)nn1)Cc1cn(CCOCCOc2cccc(-c3oc4ccccc4c(=O)c3OCc3ccccc3)c2)nn1 | 83 |
| Cc1ccc(C(=O)/C=C/c2ccc(OCCCCc3cn(CCOCCOCCOc4ccc(-c5oc6ccccc6c(=O)c5OCc5ccccc5)cc4)nn3)cc2)c(O)c1 | 71 |
| O=c1cc(-c2ccccc2)oc2cc(OCCCCc3cn(CCOCCOc4ccc(-c5oc6ccccc6c(=O)c5OCc5ccccc5)cc4)nn3)ccc12 | 79 |

| Structure (SMILES) | Survival [%] |
| --- | --- |
| CN(CCN(C)Cc1cn(CCOCCOCCOc2ccc(-c3cc(=O)c4cc(F)ccc4o3)cc2)nn1)Cc1cn(CCOCCOCCOc2ccc(-c3cc(=O)c4cc(F)ccc4o3)cc2)nn1 | 79 |
| CN(CCN(C)Cc1cn(CCOCCOc2ccc(-c3oc4ccccc4c(=O)c3OCc3ccccc3)cc2)nn1)Cc1cn(CCOCCOc2ccc(-c3oc4ccccc4c(=O)c3OCc3ccccc3)cc2)nn1 | 76 |
| O=C(/C=C/c1ccc(OCCCCc2cn(CCOCCOCCOc3ccc(-c4oc5ccccc5c(=O)c4OCc4ccccc4)cc3)nn2)cc1)c1ccc(F)cc1O | 68 |
| O=c1cc(-c2ccccc2)oc2cc(OCCN(Cc3ccccc3)Cc3cn(CCOCCOCCOc4ccc(-c5oc6ccccc6c(=O)c5OCc5ccccc5)cc4)nn3)ccc12 | 65 |
| O=c1cc(-c2ccccc2)oc2cc(OCCOCCOCCn3cc(CN(Cc4cn(CCOCCOCCOc5ccc6c(=O)cc(-c7ccccc7)oc6c5)nn4)Cc4cn(CCOCCOCCOc5ccc6c(=O)cc(-c7ccccc7)oc6c5)nn4)nn3)ccc12 | 77 |
| Cc1ccc(C(=O)/C=C/c2ccc(OCCCCc3cn(CCOCCOCCOc4ccc(-c5cc(=O)c6ccccc6o5)cc4)nn3)cc2)c(O)c1 | 55 |
| O=c1cc(-c2ccc(OCCOCCOCCn3cc(CN(Cc4cn(CCOCCOCCOc5ccc(-c6cc(=O)c7cc(F)ccc7o6)cc5)nn4)Cc4cn(CCOCCOCCOc5ccc(-c6cc(=O)c7cc(F)ccc7o6)cc5)nn4)nn3)cc2)oc2ccc(F)cc12 | 77 |
| O=c1cc(-c2ccccc2)oc2cc(OCCOCCn3cc(CN(Cc4ccccc4)Cc4cn(CCOCCOc5ccc6oc(-c7ccccc7)cc(=O)c6c5)nn4)nn3)ccc12 | 76 |
| COCOc1cc(OCc2ccccc2)c2c(=O)cc(-c3ccc(OCCCc4cn(CCOCCOCCOc5ccc(-c6cc(=O)c7ccccc7o6)cc5)nn4)cc3)oc2c1 | 66 |
| O=c1cc(-c2ccccc2)oc2cc(OCCN(Cc3ccccc3)Cc3cn(CCOc4cccc5c(=O)cc(-c6ccccc6)oc45)nn3)ccc12 | 80 |
| O=c1cc(-c2ccccc2)oc2cc(OCCCCc3cn(CCOCCOc4ccc5c(=O)cc(-c6ccccc6)oc5c4)nn3)ccc12 | 53 |
| CN(CCN(C)Cc1cn(CCOc2ccc3occ(-c4ccccc4)c(=O)c3c2)nn1)Cc1cn(CCOc2ccc3c(=O)cc(-c4ccccc4)oc3c2)nn1 | 90 |
| Cc1ccc2oc(-c3ccc(OCCCCc4cn(CCOCCOCCOc5ccc(-c6oc7ccccc7c(=O)c6OCc6ccccc6)cc5)nn4)cc3)cc(=O)c2c1 | 59 |
| O=c1c(OCc2ccccc2)c(-c2cccc(OCCOCCn3cc(CN(Cc4cn(CCOCCOc5cccc(-c6oc7ccccc7c(=O)c6OCc6ccccc6)c5)nn4)Cc4cn(CCOCCOc5cccc(-c6oc7ccccc7c(=O)c6OCc6ccccc6)c5)nn4)nn3)c2)oc2ccccc12 | 91 |
| O=c1cc(-c2ccc(OCCCc3cn(CCOCCOc4ccc(-c5oc6ccccc6c(=O)c5OCc5ccccc5)cc4)nn3)cc2)oc2ccc(F)cc12 | 97 |
| O=c1cc(-c2ccccc2)oc2cc(OCCOCc3cn(CCOc4cccc5c(=O)cc(-c6ccccc6)oc45)nn3)ccc12 | 68 |
| O=c1cc(-c2ccccc2)oc2cc(OCCOCc3cn(CCOCCOCCOc4ccc(-c5cc(=O)c6cc(F)ccc6o5)cc4)nn3)ccc12 | 53 |
| O=c1c(OCc2ccccc2)c(-c2cccc(OCCOCCn3cc(CN(Cc4ccccc4)Cc4cn(CCOCCOc5cccc(-c6oc7ccccc7c(=O)c6OCc6ccccc6)c5)nn4)nn3)c2)oc2ccccc12 | 87 |
| C#CCCCCOc1ccc(/C=C/C(=O)c2ccc(C)cc2O)cc1 | 100 |
